From PubChem BioAssay AID463079 (The Scripps Research Institute Molecular Screening Center, 2010)
Hit rate of the full screen: of about 330,000 compounds, about 2,000 (0.61%) were called active. This is one part of a sample in which actives are shown more often than they occur. Values without a mark were called inactive.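 The calls were made as follows: active = inhibition above that plate's mean sample inhibition plus 3 SD (cut at about 26% in these data); inactive = the rest.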

assay: ATP-evoked calcium signal inhibitors, parental CHO, primary screen, counter-screen for OX1R antagonist project, cell-based, fluorescence, Fluo-8 calcium dye (AID 463079); conditions: parental CHO-K1, ATP-induced calcium, Fluo-8 fluorescence; at 5.6 µM; active compounds read high;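 also: 0% = ATP-challenged DMSO wells and 100% = DMSO wells without ATP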
Summary of the method: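 Assay system: untransfected parental CHO cell line. Also added: ATP agonist challenge. Dosing: one dose, 5.6 µM nominal. Measured by: Fluo-8 fluorescence. Read-out: % inhibition. Benchmarks: ATP wells versus no-ATP DMSO wells. Repeats: no replicates.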

SMILES	inhibition
O=C(O)CCN1C(=O)CC2(CCCCC2)C1=O	6.17%
CCN1/C(=C\c2ccc3ccccc3[n+]2CC)Sc2cc(C)ccc21	79.6% (active)
CCC(=C/c1sc2ccc3ccccc3c2[n+]1C)/C=C1\Sc2ccc3ccccc3c2N1C	79.9% (active)
CCOC(=O)C1CCCN(C(=O)CSc2nnc3nc(C)cc(C)n23)C1 (configuration not stated)	-13.2%
CCOC(=O)c1c(CN2CCOCC2)n(-c2ccccc2)c2ccc(O)cc12	-10.2%
CN1CCN(C(=O)N2c3ccccc3CCc3ccccc32)CC1	-14.7%
CC1=C(C)CC2C(=O)N(c3cccc4ccccc34)C(=O)C2C1 (configuration not stated)	-11.3%
CC(c1ccccn1)N(C)C(=O)c1ccc2nc(Cc3cccc(Cl)c3)oc2c1 (configuration not stated)	-18.4%
CC(=O)c1c(C)n(-c2ccc(C)cc2)c2ccc(O)cc12	81.6% (active)
COc1ccc(-c2nnc(SCC(=O)c3ccc4c(c3)OCCO4)o2)cc1	-4.45%
COc1ccc(-c2noc(CCC(=O)N3CCN(c4cccc(C)c4)CC3)n2)cc1	-7.6%
COc1ccc(NS(=O)(=O)c2ccc(C(=O)Nc3c(C)n(C)n(-c4ccccc4)c3=O)cc2)cc1	-3.65%
COCC(=O)Nc1cc(C(=O)OC)cc(C(=O)OC)c1	-1.27%
CN(c1ccccc1)S(=O)(=O)c1cc(C(=O)N2CCN(c3ncccn3)CC2)ccc1Cl	-18.9%
CCOC(=O)CN(C(=O)COc1nc(-c2ccccc2)cc(C)c1C#N)c1ccc(F)cc1	-20.7%
CCOC(=O)C1=C(C)N(C[C@@H]2CC[C@@H](Cc3ccc(-c4ccccc4)cc3)O2)C(=O)NC1c1ccc([N+](=O)[O-])cc1 (some centres not stated)	-13.7%
COc1cc(OC)cc(C(=O)Nc2ccc(S(=O)(=O)Nc3cc(C)on3)cc2)c1	-3.8%
CCN(CC)S(=O)(=O)c1ccc(N(C)Cc2cccc(OC)c2OC)nc1	28.5%
CN1CCc2nc(SC(C(=O)O)c3ccccc3)c(C#N)c(-c3cccs3)c2C1 (configuration not stated)	-2.58%
COc1ccc(CCNC(=O)COc2ccc3c(c2)OCO3)cc1	-4.78%
CCOc1ccc(/C=N/NC(N)=S)cc1	-2.97%
CCn1c(CSCc2c(Cl)cccc2Cl)n[nH]c1=S	4.32%
Cc1cccc(NC(=O)c2ccc(S(=O)(=O)N(C)c3ccccc3)cc2)n1	-10.9%

SMILES	inhibition
CC[C@]12c3[nH]c4ccc(OC)cc4c3CCN1C(=O)C(CC(=O)NCCN1CCOCC1)C[C@@H]2C(=O)N1CCN(C(=O)C2CC2)CC1 (some centres not stated)	-9.94%
CC(=O)c1c(C)[nH]c(C(=O)COC(=O)c2cccc(S(=O)(=O)N(C)c3ccccc3)c2)c1C	74.8% (active)
CCN1/C(=C/c2ccc3ccc(C)cc3[n+]2CC)Sc2ccccc21	80.2% (active)
CCN1CCN(c2ccc(NC(=O)c3cnccn3)cc2)CC1	-2.98%
CCCc1nnc(SCC(=O)Nc2ccc(C(=O)OCC)cc2)o1	-6.7%
O=C(NCCc1ccc(Cl)cc1Cl)c1cc([N+](=O)[O-])c[nH]c1=O	26.2% (active)
CC(=O)c1c(C)[nH]c(C(=O)OCC(=O)Nc2c(C)cccc2C)c1C	-7.2%
CCOc1cccc(C(=O)Nc2nnc(-c3cccs3)s2)c1	-10.2%
COc1cccc(OCc2nnc3n2N=C(c2ccccc2)C(CC(=O)O)S3)c1 (configuration not stated)	-2.16%
Cc1ccc2c(c1)NC(=O)[C@@]1(C)[C@@H](c3ccccc3)[C@H]3COc4ccc(Cl)cc4[C@@H]3N1C2=O	-11.9%
CC1(C)C2CCC1(C)C(OC(=O)c1ccc(O)cc1)C2 (configuration not stated)	76.2% (active)
Cc1ccc(S(=O)(=O)N2[C@@H](c3cccc(Cl)c3)C(C(=O)O)=CC[C@H]2c2ccc(Cl)c(Cl)c2)cc1	36.9% (active)
CS(=O)(=O)N(CC(=O)Nc1ccc(Cl)c(Cl)c1)C1CCCCC1	-5.86%
CC(C)(C)c1ccc(SCCc2ccncc2)cc1	28.1%
Cc1cc(C(=O)O)c(S(C)(=O)=O)s1	-2.26%
CC(NC(=S)Nc1ccc(OC(F)F)cc1)c1ccc(F)cc1 (configuration not stated)	14.7%
O=c1c2ccccc2nc2n1C(CSCc1cccc(C(F)(F)F)c1)CS2 (configuration not stated)	40.1% (active)
O=c1c2ccccc2nc2n1C(CSCc1ccccc1)CS2 (configuration not stated)	2.02%
Oc1cc(O)c2c(c1)OC(c1ccc(O)c(O)c1)C(O)C2 (configuration not stated)	-0.43%
CCc1cccc(NC(=S)N(CCN(C)C)C2CCN(C(C)C)CC2)c1	1.41%
Cc1c(NC(=O)CSc2cccc3cccnc23)c(=O)n(-c2ccccc2)n1C	25.1% (active)
O=C(NC(=S)NC1CCSC1=O)c1ccccc1F (configuration not stated)	-7.55%
CCOC(=O)N1CCN(C(=O)CSc2nc(=O)n3cccc(C)c3n2)CC1	-15.5%

SMILES	inhibition
O=C(O)CC1S/C(=N\N=C/c2ccccc2O)N(c2ccc(O)cc2)C1=O (configuration not stated)	-10.7%
CC(C)(C)c1ccc(CCC2OCC(CN3CCOCC3)O2)cc1 (configuration not stated)	-9.27%
CC(=O)N(O)CCCCCNC(=O)CCC(=O)N(O)CCCCCNC(=O)CCC(=O)N(O)CCCCCNC(=O)CCC(=O)O	-0.82%
CCOC(=O)C1CCCN(C(=O)c2cccc(S(=O)(=O)N3CCOCC3)c2)C1 (configuration not stated)	-2.51%
COc1ccc(OC)c(C(C)NC(=S)Nc2ccc(S(=O)(=O)Nc3ncccn3)cc2)c1 (configuration not stated)	3.7%
CCOC1CCCCC1NS(=O)(=O)c1ccc(Cl)cc1 (configuration not stated)	-18.7%
C/C(=N/NC(=O)CC(=O)N/N=C(\C)c1ccc([N+](=O)[O-])cc1)c1ccc([N+](=O)[O-])cc1	-3.47%
Cc1nn(C)cc1/C=C1\CCC/C(=C\c2cn(C)nc2C)C1=O	1.91%
O=C(O)/C=C/c1ccc(OCCCF)cc1	-5.89%
O=C1OCCN1C(=O)[C@H]1[C@H](c2ccccc2)C(c2ccc(F)cc2)=NN1c1ccccc1	-16.7%
N#Cc1ccc(Oc2ccc(C(F)(F)F)cc2NC(=O)c2ccc(F)cc2)cc1	-13.8%
CC1(C)C2CCC1(C)C(OC(=O)CCn1ccnc1)C2 (configuration not stated)	-13.9%
O=C(Cc1ccc(Cl)cc1)NC(=S)Nc1ccccc1O	39% (active)
CC1(NC(=O)CCS(=O)(=O)c2ccc(Cl)cc2)CCS(=O)(=O)C1 (configuration not stated)	-11.8%
CCn1nccc1C(=O)Nc1ccc(Cl)c(Cl)c1	-8.3%
O=C1c2ccccc2C(=O)N1CCC#Cc1ccc2cc(C3(O)CCCCC3)oc(=O)c2c1	-14.2%
O=C(/C=C/c1cccc([N+](=O)[O-])c1)NCCSCc1ccco1	-15.3%
CCOC(=O)CC1C(=O)NCCN1c1nc2c(C)cccn2c(=O)c1/C=C1\SC(=S)N(C(C)CC)C1=O (configuration not stated)	54.2% (active)
Oc1oc(-c2ccccc2Br)nc1/C=N/c1ccccn1	1.24%
CN(C)C=NC(=O)c1cccn1-c1ncc(C(F)(F)F)cc1Cl	7.02%
O=C(CC(O)(C(F)(F)F)C(F)(F)F)Nc1ccc(Cl)c(Cl)c1	72.5% (active)
